Results on 33 molecules are retold here after ChEMBL document CHEMBL1156750 (Bioorg Med Chem Lett, 2009).

One assay concerns Plasma. Put plainly: Anticoagulant activity in human plasma assessed as concentration required to double the prothrombin based clotting time after 30 seconds. In kind it is functional. In a few lines: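 Human plasma prothrombin-based clotting time; value is the inhibitor concentration that doubles the clotting time, averaged from two independent determinations.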
Another assay concerns the target Coagulation factor X (Homo sapiens, UniProt P00742).
For the next assay, the target named is Cytochrome P450 3A4 (Homo sapiens, UniProt P08684). The assay can be described thus: Inhibition of CYP3A4 using BFC as a substrate. In kind it is ADME.
Chain of Cytochrome P450 3A4 (P08684 whole entry): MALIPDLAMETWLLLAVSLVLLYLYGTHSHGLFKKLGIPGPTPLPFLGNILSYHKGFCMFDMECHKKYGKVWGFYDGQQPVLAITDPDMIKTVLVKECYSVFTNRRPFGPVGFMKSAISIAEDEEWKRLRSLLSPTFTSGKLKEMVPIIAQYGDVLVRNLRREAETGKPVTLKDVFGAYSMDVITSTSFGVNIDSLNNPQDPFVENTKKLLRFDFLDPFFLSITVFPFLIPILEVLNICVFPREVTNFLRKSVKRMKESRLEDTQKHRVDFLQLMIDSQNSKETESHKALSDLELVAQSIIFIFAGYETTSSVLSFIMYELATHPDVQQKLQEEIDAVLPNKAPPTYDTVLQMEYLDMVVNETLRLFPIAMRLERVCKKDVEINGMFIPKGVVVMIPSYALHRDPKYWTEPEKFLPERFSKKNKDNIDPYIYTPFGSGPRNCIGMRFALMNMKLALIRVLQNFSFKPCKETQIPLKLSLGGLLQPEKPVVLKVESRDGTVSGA
The target in the next assay is Cytochrome P450 2C9 (Homo sapiens, UniProt P11712). Put plainly: Inhibition of CYP2C9. In kind it is ADME.
Chain of Cytochrome P450 2C9 (P11712 whole entry): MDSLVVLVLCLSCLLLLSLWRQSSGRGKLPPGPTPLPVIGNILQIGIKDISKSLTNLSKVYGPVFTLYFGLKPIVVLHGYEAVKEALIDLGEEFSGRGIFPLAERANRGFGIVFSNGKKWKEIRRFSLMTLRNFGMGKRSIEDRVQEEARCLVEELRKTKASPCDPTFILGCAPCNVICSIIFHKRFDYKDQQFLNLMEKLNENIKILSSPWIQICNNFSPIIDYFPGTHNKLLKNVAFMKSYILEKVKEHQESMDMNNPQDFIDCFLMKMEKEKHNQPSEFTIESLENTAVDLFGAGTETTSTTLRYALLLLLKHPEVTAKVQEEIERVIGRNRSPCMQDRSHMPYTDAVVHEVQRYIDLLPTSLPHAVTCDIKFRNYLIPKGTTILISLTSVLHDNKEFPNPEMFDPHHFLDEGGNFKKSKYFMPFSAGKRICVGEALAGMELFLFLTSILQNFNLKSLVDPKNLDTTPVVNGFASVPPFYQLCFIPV
A further assay concerns the target Cytochrome P450 2C19 (Homo sapiens, UniProt P33261). Put plainly: Inhibition of CYP2C19. In kind it is ADME.
Assay [1] relates to Rattus norvegicus. Put plainly: Anticoagulant activity against Sprague-Dawley rat arterial thrombosis model induced by topical application of Fecl2. In kind it is functional. The procedure, abridged:
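Rat carotid artery thrombosis: vehicle (PEG-400) or compound given by 1 mL/kg gavage at 0 min (5, 10, 15, 30 mg/kg; n = 5, 6, 6, 4; vehicle n = 8), with aspirin 10 mg/kg iv 15 min before FeCl2. Rats anesthetized at 30 min. 50% FeCl2 applied topically at 60 min for 10 min. Thrombus weight taken 1 h later. ANOVA with Dunnett's test.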

Assay [2] deals with Rattus norvegicus. The assay can be described thus: Ex vivo anticoagulant activity in Sprague-Dawley rat assessed as prolongation of prothrombin time at 30mg/kg, id after 120 mins. In kind it is functional. The procedure, abridged:
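Anesthetized rats dosed intraduodenally at 30 mg/kg in 10% ethanol/90% PEG300, then a saline flush. Arterial blood drawn into 3.8% Na-citrate (1/10, v/v) before dosing and at 30, 60, 90 and 120 min. Ex vivo prothrombin time measured on a micro coagulation analyzer using Thromboplastin-C reagent.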

Chain of Cytochrome P450 2C19 (P33261 whole entry): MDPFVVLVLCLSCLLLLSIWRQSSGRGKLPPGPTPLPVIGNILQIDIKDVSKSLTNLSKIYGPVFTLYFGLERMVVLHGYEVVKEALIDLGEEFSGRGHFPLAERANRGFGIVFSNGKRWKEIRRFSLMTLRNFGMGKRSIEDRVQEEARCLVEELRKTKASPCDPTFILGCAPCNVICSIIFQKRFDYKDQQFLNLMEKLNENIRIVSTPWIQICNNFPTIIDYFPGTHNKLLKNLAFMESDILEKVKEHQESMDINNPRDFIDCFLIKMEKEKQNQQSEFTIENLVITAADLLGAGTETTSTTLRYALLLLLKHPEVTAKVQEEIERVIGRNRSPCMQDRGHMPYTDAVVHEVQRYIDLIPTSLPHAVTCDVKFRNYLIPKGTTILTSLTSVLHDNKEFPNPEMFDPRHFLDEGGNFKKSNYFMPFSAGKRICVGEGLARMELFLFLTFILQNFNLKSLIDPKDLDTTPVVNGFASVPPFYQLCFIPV
Chain of Coagulation factor X (P00742 41-179 limits assumed): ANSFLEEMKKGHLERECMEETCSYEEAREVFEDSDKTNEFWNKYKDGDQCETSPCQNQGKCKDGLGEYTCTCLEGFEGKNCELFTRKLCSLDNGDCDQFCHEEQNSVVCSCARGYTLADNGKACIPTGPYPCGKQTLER
Chain of Coagulation factor X (P00742 235-488 limits assumed): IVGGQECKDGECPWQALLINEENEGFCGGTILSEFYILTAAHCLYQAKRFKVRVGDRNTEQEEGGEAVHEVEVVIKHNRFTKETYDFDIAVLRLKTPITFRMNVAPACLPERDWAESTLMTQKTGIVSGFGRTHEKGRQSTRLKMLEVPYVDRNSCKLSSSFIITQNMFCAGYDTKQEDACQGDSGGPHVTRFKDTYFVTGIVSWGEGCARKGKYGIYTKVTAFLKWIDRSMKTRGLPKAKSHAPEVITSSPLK

Consider `Cc1cc2cc(N/C(=N\C(=O)c3ccc(C(=O)O)cc3)N[C@H]3CCCCN(CC(=O)N4CCCC4)C3=O)ccc2o1`, for which the Activity with Plasma stood at 5 µM.

For orientation: IC50 means the concentration that inhibits the measured activity by half. A high value points to a need for much substance. As for `Cc1cc2cc(N/C(=N\C(=O)c3cccc(C(N)=O)c3)N[C@H]3CCCCN(CC(=O)N4CCCC4)C3=O)ccc2o1`, the Activity in the assay with Plasma stood at 7 µM. Further, inhibition on Coagulation factor X was half-maximal at 0.018 µM (IC50).

In the case of `Cc1ccc(C(=O)/N=C(\Nc2ccc3oc(C)cc3c2)N[C@H]2CCCCN(CC(=O)N3CCCC3)C2=O)cn1`, the figures for the IC50 on Cytochrome P450 3A4, against Cytochrome P450 2C9 and at Cytochrome P450 2C19 were 7 µM, 9 µM and 27 µM, respectively. Further, in the assay with Plasma, the Activity came out at 12 µM.

As to `Cc1cc2cc(N/C(=N\C(=O)c3nnn(C)n3)N[C@H]3CCCCN(CC(=O)N4CCCC4)C3=O)ccc2o1`, the Activity in the assay on Plasma was 28 µM.

In the case of `Cc1cc2cc(N/C(=N\C(=O)c3ccc(C(N)=O)cc3)N[C@H]3CCCCN(CC(=O)N4CCCC4)C3=O)ccc2o1`, the Activity in the assay on Plasma stood at 5 µM. It took 0.003 µM to reach half-maximal inhibition on Coagulation factor X (IC50). In addition, the “fold change (FC)” value in the assay on Rattus norvegicus [1] is on record as “>=3.6”.

In the case of `COC(=O)c1ccc(C(=O)/N=C(\Nc2ccc3oc(C)cc3c2)N[C@H]2CCCCN(CC(=O)N3CCCC3)C2=O)cc1`, the Activity in the assay with Plasma is 18 µM.

For the molecule `Cc1cc2cc(N/C(=N\C(=O)c3cnccn3)N[C@H]3CCCCN(CC(=O)N4CCCC4)C3=O)ccc2o1`, the Activity with Plasma turned out to be 18 µM.

On to `COC(=O)c1cccc(C(=O)/N=C(\Nc2ccc3oc(C)cc3c2)N[C@H]2CCCCN(CC(=O)N3CCCC3)C2=O)c1`, for which the Activity in the assay on Plasma came out at 41 µM. The molecule also showed an IC50 on Coagulation factor X of 0.005 µM.

Consider `Cc1cc2cc(N/C(=N/[N+](=O)[O-])N[C@H]3CCCCN(CC(=O)N4CCCC4)C3=O)ccc2o1`, for which the Activity with Plasma was over 50 µM. Further, inhibition at Coagulation factor X was half-maximal at 0.025 µM (IC50).

Turning to `Cc1cc2cc(N/C(=N\C(=O)c3cnn(C)c3)N[C@H]3CCCCN(CC(=O)N4CCCC4)C3=O)ccc2o1`, in the assay on Plasma, the Activity was 11 µM.

`Cc1cc2cc(N/C(=N\C(=O)c3ccccc3)N[C@H]3CCCCN(CC(=O)N4CCCC4)C3=O)ccc2o1`: the Activity in the assay on Plasma amounted to 48 µM.

In the case of `CNC(=O)c1ccc(C(=O)/N=C(\Nc2ccc3oc(C)cc3c2)N[C@H]2CCCCN(CC(=O)N3CCCC3)C2=O)cn1`, the IC50 at Cytochrome P450 3A4 amounted to 18 µM; against Cytochrome P450 2C9, 24 µM; against Cytochrome P450 2C19, 12 µM. Moreover, the Activity in the assay with Plasma worked out at 3 µM.

`Cc1cc2cc(N/C(=N\S(=O)(=O)c3ccccc3)N[C@H]3CCCCN(CC(=O)N4CCCC4)C3=O)ccc2o1`: the Activity with Plasma is over 50 µM. Further, half-maximal inhibition against Coagulation factor X (IC50) required 0.024 µM.

For `Cc1cc2cc(N/C(=N\C(=O)c3ccncc3)N[C@H]3CCCCN(CC(=O)N4CCCC4)C3=O)ccc2o1`, the Activity in the assay on Plasma was determined as 16 µM.

With `Cc1cc2cc(N/C(=N\C(=O)c3cncc(C(N)=O)c3)N[C@H]3CCCCN(CC(=O)N4CCCC4)C3=O)ccc2o1`, the IC50 at Cytochrome P450 3A4 was determined as 0.4 µM; against Cytochrome P450 2C9, 10 µM; against Cytochrome P450 2C19 it was 37 µM. Also, the Activity in the assay with Plasma turned out to be 7 µM.

Take `Cc1cc2cc(N/C(=N\S(C)(=O)=O)N[C@H]3CCCCN(CC(=O)N4CCCC4)C3=O)ccc2o1`: the Activity in the assay on Plasma was 60 µM. In addition, the midpoint of inhibition on Coagulation factor X, the IC50, lay at 0.01 µM.

On to `Cc1cc2cc(/N=C(/NC#N)N[C@H]3CCCCN(CC(=O)N4CCCC4)C3=O)ccc2o1`, for which the entries for the “fold change (FC)” value in the assay on Rattus norvegicus [2] and with Rattus norvegicus [1] were “>=1.8” and at least 1.8, respectively. Moreover, in the assay with Plasma, the Activity stood at 32 µM.

Regarding `Cc1cc2cc(N/C(=N\C(=O)c3ccsc3)N[C@H]3CCCCN(CC(=O)N4CCCC4)C3=O)ccc2o1`, the Activity in the assay on Plasma was determined as 19 µM.

On to `Cc1cc2cc(N/C(=N\C(N)=O)N[C@H]3CCCCN(CC(=O)N4CCCC4)C3=O)ccc2o1`, for which the Activity in the assay on Plasma came out at 60 µM.

Take `CCOC(=O)/N=C(\Nc1ccc2oc(C)cc2c1)N[C@H]1CCCCN(CC(=O)N2CCCC2)C1=O`: in the assay on Plasma, the Activity amounted to 34 µM.

Take `Cc1cc2cc(N/C(=N\C(=O)c3cccc(C(=O)N(C)C)c3)N[C@H]3CCCCN(CC(=O)N4CCCC4)C3=O)ccc2o1`: in the assay on Plasma, the Activity is 8 µM. Also, it took 0.01 µM to reach half-maximal inhibition on Coagulation factor X (IC50).

Regarding `CC(=O)/N=C(\Nc1ccc2oc(C)cc2c1)N[C@H]1CCCCN(CC(=O)N2CCCC2)C1=O`, the Activity in the assay on Plasma was found to be 70 µM.

As to `Cc1cc2cc(N/C(=N\C(=O)c3ccc[n+]([O-])c3)N[C@H]3CCCCN(CC(=O)N4CCCC4)C3=O)ccc2o1`, the IC50 against Cytochrome P450 3A4 was found to be 0.9 µM; against Cytochrome P450 2C9 it was 122 µM; against Cytochrome P450 2C19, 128 µM; against Coagulation factor X, 0.01 µM. Further, in the assay on Plasma, the Activity was 3 µM.

In the case of `Cc1cc2cc(N/C(=N\C(=O)c3cccc(Cl)c3)N[C@H]3CCCCN(CC(=O)N4CCCC4)C3=O)ccc2o1`, the Activity with Plasma is over 50 µM.

As for `Cc1cc2cc(/N=C(/NC(=O)c3cccnc3)N[C@H]3CCCCN(CC(=O)N4CCCC4)C3=O)ccc2o1`, the IC50 on Cytochrome P450 3A4 was determined as 0.3 µM; against Cytochrome P450 2C9, 10 µM; at Cytochrome P450 2C19, 8 µM. In addition, the “fold change (FC)” value in the assay with Rattus norvegicus [2] is recorded as “>=3.2”. In addition, the Activity in the assay on Plasma came to 7 µM.

`Cc1cc2cc(N/C(=N\C(=O)c3ccc(C(=O)O)nc3)N[C@H]3CCCCN(CC(=O)N4CCCC4)C3=O)ccc2o1`: the IC50 against Cytochrome P450 3A4 came to 87 µM; on Cytochrome P450 2C9, 122 µM; against Cytochrome P450 2C19, 47 µM. The Activity in the assay with Plasma came to 6.8 µM.

With `Cc1cc2cc(N/C(=N\C(=O)c3ccc(C(=O)N(C)C)cc3)N[C@H]3CCCCN(CC(=O)N4CCCC4)C3=O)ccc2o1`, in the assay on Plasma, the Activity stood at 4 µM. The molecule also showed an IC50 against Coagulation factor X of 0.003 µM. For the same molecule, the “fold change (FC)” value with Rattus norvegicus [1] is “>=3.6”.

For the molecule `Cc1cc2cc(N/C(=N\C(=O)N(C)C)N[C@H]3CCCCN(CC(=O)N4CCCC4)C3=O)ccc2o1`, the Activity in the assay on Plasma stood at 55 µM.

As to `Cc1cc2cc(N/C(=N\S(N)(=O)=O)N[C@H]3CCCCN(CC(=O)N4CCCC4)C3=O)ccc2o1`, the Activity with Plasma is over 50 µM. This molecule displayed an IC50 against Coagulation factor X of 0.012 µM.

As to `Cc1cc2cc(N/C(=N\C(=O)c3ccc(C(N)=O)nc3)N[C@H]3CCCCN(CC(=O)N4CCCC4)C3=O)ccc2o1`, the results for the IC50 at Cytochrome P450 3A4, against Cytochrome P450 2C9 and against Cytochrome P450 2C19 were 18 µM, 22 µM and 13 µM, respectively. In addition, the Activity in the assay with Plasma turned out to be 5.7 µM.

Consider `Cc1cc2cc(N/C(=N\C(=O)c3ccoc3)N[C@H]3CCCCN(CC(=O)N4CCCC4)C3=O)ccc2o1`, for which the Activity with Plasma came to 33 µM.

Consider `Cc1cc2cc(N/C(=N\C(=O)c3ccc(Cl)nc3)N[C@H]3CCCCN(CC(=O)N4CCCC4)C3=O)ccc2o1`, for which the half-inhibitory concentration (IC50) came to 8 µM at Cytochrome P450 3A4, 12 µM on Cytochrome P450 2C9 and 22 µM at Cytochrome P450 2C19. Also, the Activity in the assay on Plasma is 14 µM.

Regarding `COC(=O)c1ccc(C(=O)/N=C(\Nc2ccc3oc(C)cc3c2)N[C@H]2CCCCN(CC(=O)N3CCCC3)C2=O)nc1`, the Activity in the assay with Plasma turned out to be 16 µM.
